55 compounds from ChEMBL document CHEMBL1144259, “2-Mercaptoimidazoles, a new class of potent CCR2 antagonists” (Bioorg Med Chem Lett, 2005) can be followed below.

The experiment is described as follows: Inhibitory activity against MCP-1 induced Calcium flux in […]. As to conditions: Homo sapiens, THP-1. In kind it is functional, cell-based. The method in brief:
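THP-1 cells loaded 30 min with 4 µM Fluo-3 AM at 2 million cells/mL (RPMI, 20 mM HEPES, 0.1% BSA, 5 mM probenecid). Washed into HEPES saline with 1.25 mM CaCl2, 2.5 mM probenecid and 0.1% BSA. Plated at 150,000 cells/well, preincubated 20 min with compound, then stimulated with 10^-7 M hMCP-1. FLIPR fluorescence recorded from 10 s before to 2 min after; maximal signal used.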
One may read the IC50 as the concentration needed to halve the response being measured. On to `CCC(c1ccc(Cl)c(Cl)c1)n1c(C(=O)O)cnc1S` (stereo not given), for which the half-inhibitory concentration (IC50) was > 10000 nM. `CCC(c1ccc(Cl)c(Cl)c1)n1c(CO)cnc1S` (stereo not given): the IC50 is > 10000 nM. To `CCCCNC(=O)c1cnc(S)n1C(CC)c1ccc(F)c(F)c1` (stereo not given) belongs > 10000 nM; to `CCC(c1ccc(C(F)(F)F)c(F)c1)n1c(C(=O)OC)cnc1S` (stereo not given), 2000 nM. Take `CCC(c1ccc(Cl)c(Cl)c1)n1c(S)nc(C(=O)O)c1C(=O)OC` (stereo not given): the IC50 is > 10000 nM. Consider `CCC(c1ccc(C(F)(F)F)c(F)c1)n1c(S)nc(C(=O)OC)c1C(=O)OC` (stereo not given), for which the IC50 was 20 nM. For the compound `CCC(c1ccc(Cl)c(Cl)c1)n1c(C(=O)OC)cnc1S` (stereo not given), the IC50 is 200 nM. To `COC(=O)c1cnc(S)n1C(c1ccc(Cl)c(Cl)c1)C1CC1` (stereo not given) belongs 2000 nM; to `COCC(c1ccc(Cl)c(Cl)c1)n1c(C(=O)OC)cnc1S` (stereo not given), 316 nM.

Take `CCC(c1ccc(F)c(F)c1)n1c(C(=O)N2CCOCC2)cnc1S` (stereo not given): the IC50 was > 10000 nM. Take `CCC(c1cccc(Cl)c1)n1c(C(=O)OC)cnc1S` (stereo not given): the IC50 was > 10000 nM.

As for `CCCC(c1ccc(Cl)c(Cl)c1)n1c(C(=O)OC)cnc1S` (stereo not given), the half-maximal inhibitory concentration (IC50) is 158 nM. Take `CCC(c1ccccc1Cl)n1c(C(=O)OC)cnc1S` (stereo not given): the IC50 is > 10000 nM. In the case of `COC(=O)c1cnc(S)n1C(c1ccc(Cl)c(Cl)c1)c1cccs1` (stereo not given), the IC50 was > 10000 nM.

For the compound `CCC(c1ccc(C)c(C)c1)n1c(C(=O)OC)cnc1S` (stereo not given), the IC50 is > 10000 nM. On to `CCC(c1ccc(Cl)c(Cl)c1)n1c(S)nc(C(=O)NC)c1C(=O)NC` (stereo not given), for which the IC50 is 398 nM.

Turning to `CCC(c1ccc(F)c(F)c1)n1c(C(=O)NC)cnc1S` (stereo not given), the IC50 is 2000 nM. As for `CCC(c1cc(Cl)cc(Cl)c1)n1c(C(=O)OC)cnc1S` (stereo not given), the IC50 is > 10000 nM.

Consider `CCC(c1ccc(Cl)c(Cl)c1)n1c(C(=O)NC)cnc1S` (stereo not given), for which the IC50 was 316 nM.

For the compound `CCC(c1ccc(Cl)c(Cl)c1)n1c(S)nc(C)c1C(=O)NC` (stereo not given), the IC50 is > 10000 nM. Then `CCC(c1ccc(Br)c(Br)c1)n1c(C(=O)OC)cnc1S` (stereo not given), with 251 nM; and `CCC(c1ccccc1)n1c(C(=O)OC)cnc1S` (stereo not given), with > 10000 nM; and `CC[C@@H](c1ccc(Cl)c(Cl)c1)n1c(C(=O)OC)cnc1S`, with 126 nM. As for `CCOC(=O)c1cnc(S)n1C(CC)c1ccc(F)c(F)c1` (stereo not given), the IC50 was 316 nM. To `CCC(c1ccc(Cl)c(Cl)c1)n1c(C(=O)OC(C)C)cnc1S` (stereo not given) belongs 316 nM; to `CCC(c1ccc(F)c(C(F)(F)F)c1)n1c(S)nc(C(=O)OC)c1C(=O)OC` (stereo not given), 100 nM.

As to `COC(=O)c1cnc(S)n1C(c1ccc(Cl)c(Cl)c1)c1ccc(Cl)c(Cl)c1`, the 50% inhibitory concentration (IC50) was > 10000 nM. Regarding `CCC(c1ccc(Cl)c(Cl)c1)n1c(S)nc(C)c1C(=O)OC` (stereo not given), the IC50 is 251 nM. Then `CCC(c1ccc(F)c(F)c1)n1c(C(=O)NCC(C)C)cnc1S` (stereo not given), with > 10000 nM; and `CCC(c1cc(F)cc(F)c1)n1c(C(=O)OC)cnc1S` (stereo not given), with > 10000 nM; and `COC(=O)c1cnc(S)n1C(C)(C)c1ccc(Cl)c(Cl)c1`, with > 10000 nM. Consider `CCC(c1ccc(Cl)c(Cl)c1)n1c(S)nc(C(N)=O)c1C(N)=O` (stereo not given), for which the IC50 was 63.1 nM. `CC[C@@H](c1ccc(F)c(F)c1)n1c(S)nc(C(=O)OC)c1C(=O)OC`: the IC50 is 7.94 nM. As to `CCC(c1ccc(F)c(F)c1)n1c(C(=O)N2CCCCC2)cnc1S` (stereo not given), the IC50 was > 10000 nM. Then `CCC(c1ccc(Cl)c(Cl)c1)n1c(C#N)cnc1S` (stereo not given), with 631 nM; and `CCC(c1ccc(OC)c(OC)c1)n1c(C(=O)OC)cnc1S` (stereo not given), with > 10000 nM. Take `CC[C@@H](c1ccc(Cl)c(Cl)c1)n1c(C(N)=O)cnc1S`: the IC50 was 39.8 nM. To `CCC(c1ccc(F)c(F)c1)n1c(S)nc(C(=O)OC)c1C(=O)OC` (stereo not given) belongs 10 nM. `CC[C@@H](c1ccc(Cl)c(Cl)c1)n1c(S)nc(C(=O)OC)c1C(=O)OC`: the IC50 was 7.94 nM. Then `CCC(c1ccc(Cl)c(Cl)c1)n1c(S)nc(C(=O)OC)c1C(=O)OC` (stereo not given), with 10 nM. Turning to `CCC(c1ccc(F)c(F)c1)n1c(C(=O)OC)cnc1S` (stereo not given), the IC50 is 1260 nM. Then `CCC(c1cccc(Oc2ccccc2)c1)n1c(C(=O)OC)cnc1S` (stereo not given), with > 10000 nM; and `COC(=O)c1cnc(S)n1C(C)c1ccc(Cl)c(Cl)c1` (stereo not given), with 251 nM. Then `CCC(c1ccc(C(F)(F)F)cc1)n1c(C(=O)OC)cnc1S` (stereo not given), with > 10000 nM. Then `CCC(c1ccc(Cl)c(Cl)c1)n1c(C(N)=O)cnc1S` (stereo not given), with 50.1 nM. As for `CCC(c1ccc(Cl)c(Cl)c1)n1c(S)nc(C(=O)OC)c1C#N` (stereo not given), the IC50 was 39.8 nM. To `CC[C@H](c1ccc(Cl)c(Cl)c1)n1c(C(=O)OC)cnc1S` belongs 1580 nM.

Turning to `CC[C@H](c1ccc(F)c(F)c1)n1c(S)nc(C(=O)OC)c1C(=O)OC`, the IC50 is 2000 nM.

For `CCC(c1ccc(F)c(C(F)(F)F)c1)n1c(C(=O)OC)cnc1S` (stereo not given), the IC50 was 1000 nM. Regarding `CCC(c1ccc(Cl)c(Cl)c1)n1c(S)nc(C(N)=O)c1C#N` (stereo not given), the IC50 was 126 nM. To `CCC(c1ccc(F)c(F)c1)n1c(C(=O)N2CCCC2)cnc1S` (stereo not given) belongs > 10000 nM; to `COC(=O)c1cnc(S)n1C(c1ccc(Cl)c(Cl)c1)C1CCCCC1` (stereo not given), 10000 nM; to `CCC(c1ccc(F)c(F)c1)n1c(C(N)=O)cnc1S` (stereo not given), 501 nM.

Consider `CC[C@H](c1ccc(Cl)c(Cl)c1)n1c(C(N)=O)cnc1S`, for which the IC50 is 10000 nM.

For `CCC(c1ccc(Cl)cc1)n1c(C(=O)OC)cnc1S` (stereo not given), the IC50 is > 10000 nM.
